Assay [1] concerns Bacillus subtilis. Kind of assay: Antibacterial activity against Bacillus subtilis MTCC 441 at 1 ug/ml after 24 hrs by cup-plate method. The assay is classed as functional, organism-based. The method, boiled down: (§1)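 Cup-plate diffusion in nutrient agar, incubated 24 h at 37 °C. Compounds dissolved in DMF and tested at the single concentration given in the line. DMF served as the solvent control and ciprofloxacin as the reference standard. Read-out is the zone of inhibition diameter in mm.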

The subject of assay [2] is Bacillus subtilis. Kind of assay: Antibacterial activity against Bacillus subtilis MTCC 441 at 10 ug/ml after 24 hrs by cup-plate method. The assay is classed as functional, organism-based. The method, boiled down:
as §1

Assay [3] concerns Bacillus subtilis. The assay can be described thus: Antibacterial activity against Bacillus subtilis MTCC 441 at 100 ug/ml after 24 hrs by cup-plate method relative to ciprofloxacin. Format: functional, organism-based.
In assay [4] the test system is Bacillus subtilis. Kind of assay: Antibacterial activity against Bacillus subtilis MTCC 441 at 500 ug/ml after 24 hrs by cup-plate method. Format: functional, organism-based. The procedure, abridged: as §1
The test system of assay [5] is Bacillus subtilis. Kind of assay: Antibacterial activity against Bacillus subtilis MTCC 441 after 24 hrs. Format: functional. The settings on record: MTCC 441, 24 h. The method, boiled down: (§2)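 MIC was taken as the lowest concentration giving 100% growth inhibition relative to a drug-free control, after 24 h at 37 °C in nutrient agar. Compounds were dissolved in DMF, and ciprofloxacin was the reference.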

The subject of assay [6] is Bacillus subtilis. The assay can be described thus: Antibacterial activity against Bacillus subtilis MTCC 441 at 200 ug/ml after 24 hrs by cup-plate method relative to ciprofloxacin. Format: functional, organism-based.
The test system of assay [7] is Escherichia coli. The assay can be described thus: Antibacterial activity against Escherichia coli MTCC 443 at 1 ug/ml after 24 hrs by cup-plate method. Format: functional, organism-based. The method, boiled down: as §1
For assay [8], the system named is Escherichia coli. Kind of assay: Antibacterial activity against Escherichia coli MTCC 443 at 10 ug/ml after 24 hrs by cup-plate method. Format: functional, organism-based. The method, boiled down:
as §1

For assay [9], the system named is Escherichia coli. Kind of assay: Antibacterial activity against Escherichia coli MTCC 443 at 100 ug/ml after 24 hrs by cup-plate method. Format: functional, organism-based. The method, boiled down:
as §1

Assay [10] has as its system Escherichia coli. The assay can be described thus: Antibacterial activity against Escherichia coli MTCC 443 at 200 ug/ml after 24 hrs by cup-plate method. The assay is classed as functional, organism-based. The procedure, abridged: as §1
Assay [11] has as its system Escherichia coli. Kind of assay: Antibacterial activity against Escherichia coli MTCC 443 at 500 ug/ml after 24 hrs by cup-plate method. The assay is classed as functional, organism-based. The procedure, abridged: as §1
Assay [12] concerns Escherichia coli. Kind of assay: Antibacterial activity against Escherichia coli MTCC 443 after 24 hrs. The assay is classed as functional. The settings on record: MTCC 443, 24 h. The procedure, abridged: as §2
Assay [13] concerns Streptomyces griseus. Kind of assay: Antibacterial activity against Streptomyces griseus MTCC 1540 at 1 ug/ml after 24 hrs by cup-plate method. Format: functional, organism-based. The procedure, abridged:
as §1

In assay [14] the test system is Streptomyces griseus. Kind of assay: Antibacterial activity against Streptomyces griseus MTCC 1540 at 10 ug/ml after 24 hrs by cup-plate method. The assay is classed as functional, organism-based. The procedure, abridged: as §1
For assay [15], the system named is Streptomyces griseus. Kind of assay: Antibacterial activity against Streptomyces griseus MTCC 1540 at 100 ug/ml after 24 hrs by cup-plate method. Format: functional, organism-based. The method, boiled down:
as §1

In assay [16] the test system is Streptomyces griseus. The assay can be described thus: Antibacterial activity against Streptomyces griseus MTCC 1540 at 200 ug/ml after 24 hrs by cup-plate method. Format: functional, organism-based. The method, boiled down: as §1
Assay [17] deals with Streptomyces griseus. The assay can be described thus: Antibacterial activity against Streptomyces griseus MTCC 1540 at 500 ug/ml after 24 hrs by cup-plate method. Format: functional, organism-based. The procedure, abridged: as §1
Assay [18] has as its system Streptomyces griseus. Kind of assay: Antibacterial activity against Streptomyces griseus MTCC 1540 after 24 hrs. Format: functional. The following applies: MTCC 1540, 24 h. The method, boiled down: as §2
The subject of the next assay is Candida albicans. Kind of assay: Antifungal activity against Candida albicans MTCC 227 at 30 ug/ml after 48 hrs by cup-plate method. The assay is classed as functional. The settings on record: MTCC 227, 48 h, read-out: DIZ. The procedure, abridged:
(§3)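 Cup-plate diffusion on Sabouraud's dextrose agar, incubated 48 h at 28 °C. Compounds in DMF, which also served as the control, with fluconazole as the reference standard.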

A further assay relates to Aspergillus niger. Kind of assay: Antifungal activity against Aspergillus niger MTCC 282 at 30 ug/ml after 48 hrs by cup-plate method. The following applies: MTCC 282, 48 h, read-out: DIZ. The assay is classed as functional. The method, boiled down:
as §3

Assay [19] deals with Escherichia coli. The assay can be described thus: Antibacterial activity against Escherichia coli MTCC 443 at 100 ug/ml after 24 hrs by cup-plate method relative to ciprofloxacin. Format: functional, organism-based.
Assay [20] has as its system Escherichia coli. The assay can be described thus: Antibacterial activity against Escherichia coli MTCC 443 at 200 ug/ml after 24 hrs by cup-plate method relative to ciprofloxacin. Format: functional, organism-based.
Assay [21] deals with Streptomyces griseus. The assay can be described thus: Antibacterial activity against Streptomyces griseus MTCC 1540 at 200 ug/ml after 24 hrs by cup-plate method relative to ciprofloxacin. The assay is classed as functional, organism-based.
The test system of assay [22] is Bacillus subtilis. The assay can be described thus: Antibacterial activity against Bacillus subtilis MTCC 441 at 200 ug/ml after 24 hrs by cup-plate method. The assay is classed as functional, organism-based. The method, boiled down:
as §1

The test system of assay [23] is Escherichia coli. The assay can be described thus: Antibacterial activity against Escherichia coli MTCC 443 at 10 ug/ml after 24 hrs by cup-plate method relative to ciprofloxacin. Format: functional, organism-based.
For assay [24], the system named is Streptomyces griseus. The assay can be described thus: Antibacterial activity against Streptomyces griseus MTCC 1540 at 100 ug/ml after 24 hrs by cup-plate method relative to ciprofloxacin. The assay is classed as functional, organism-based.
The subject of assay [25] is Bacillus subtilis. The assay can be described thus: Antibacterial activity against Bacillus subtilis MTCC 441 at 10 ug/ml after 24 hrs by cup-plate method relative to ciprofloxacin. Format: functional, organism-based.
The test system of assay [26] is Streptomyces griseus. Kind of assay: Antibacterial activity against Streptomyces griseus MTCC 1540 at 10 ug/ml after 24 hrs by cup-plate method relative to ciprofloxacin. Format: functional, organism-based.

Results on four molecules are retold here after ChEMBL document CHEMBL1177873, “Synthesis and evaluation of some new benzothiazole derivatives as potential antimicrobial agents” (Eur J Med Chem, 2010).

In brackets after ≈: the same amount, converted by molar mass. Activity calls are given as the source filed them. No cut-off for these calls is given here.

On to `COc1ccc(/C=N/n2c(S)nnc2CCNc2nc3ccccc3s2)cc1OC`, for which the outcome in the assay on Bacillus subtilis [1], in the assay on Bacillus subtilis [2], in the assay with Bacillus subtilis [3], in the assay on Escherichia coli [7], in the assay with Escherichia coli [8] and in the assay on Streptomyces griseus [13] was inactive. Further, the outcome in the assay on Streptomyces griseus [14] was inactive. In addition, the outcome in the assay on Bacillus subtilis [4], in the assay with Escherichia coli [9], with Escherichia coli [10], in the assay with Escherichia coli [11], with Streptomyces griseus [15] and in the assay with Streptomyces griseus [16] was Active. The outcome in the assay on Streptomyces griseus [17] was Active. Moreover, the MIC stood at 500 µg/mL (≈ 1130 µM) in the assay with Bacillus subtilis [5], 100 µg/mL (≈ 227 µM) in the assay on Escherichia coli [12] and 100 µg/mL (≈ 227 µM) in the assay with Streptomyces griseus [18]. Besides, in the assay on Bacillus subtilis [6], the outcome was Active. The zone of inhibition at 30 µg/mL in the assay with Candida albicans and in the assay on Aspergillus niger was 22 mm in each case.
For the molecule `Sc1nnc(CCNc2nc3ccccc3s2)n1/N=C/c1ccccc1`, the outcome in the assay with Bacillus subtilis [1], with Bacillus subtilis [2], with Bacillus subtilis [3], in the assay with Escherichia coli [7], in the assay on Escherichia coli [8] and with Escherichia coli [19] was inactive. Also, the result with Streptomyces griseus [13], in the assay on Streptomyces griseus [14] and in the assay on Streptomyces griseus [15] was inactive. Also, the outcome in the assay on Bacillus subtilis [4], in the assay on Bacillus subtilis [6], in the assay on Escherichia coli [20], with Escherichia coli [11], in the assay with Streptomyces griseus [21] and in the assay on Streptomyces griseus [17] was Active. The minimal inhibitory concentration (MIC) with Bacillus subtilis [5], in the assay with Escherichia coli [12] and against Streptomyces griseus [18] was 500 µg/mL (≈ 1310 µM) throughout. The zone of inhibition at 30 µg/mL in the assay with Candida albicans came out at 22 mm; in the assay with Aspergillus niger it was 16 mm.
In the case of `O=[N+]([O-])c1cccc(/C=N/n2c(S)nnc2CCNc2nc3ccccc3s2)c1`, the result with Bacillus subtilis [1], in the assay with Bacillus subtilis [2], with Escherichia coli [7], with Escherichia coli [23], with Escherichia coli [19] and in the assay with Streptomyces griseus [13] was inactive. Also, in the assay with Streptomyces griseus [14], the result was inactive. Further, the outcome in the assay on Bacillus subtilis [3], in the assay on Bacillus subtilis [4], with Bacillus subtilis [22], in the assay on Escherichia coli [10], in the assay with Escherichia coli [11] and with Streptomyces griseus [24] was Active. Also, the outcome in the assay with Streptomyces griseus [16] and in the assay with Streptomyces griseus [17] was Active. In addition, the MIC against Bacillus subtilis [5], against Escherichia coli [12] and with Streptomyces griseus [18] was 200 µg/mL (≈ 470 µM) each time. Moreover, the zone of inhibition at 30 µg/mL in the assay on Candida albicans was 10 mm; in the assay on Aspergillus niger, less than 10 mm.
Take `O=[N+]([O-])c1ccccc1/C=N/n1c(S)nnc1CCNc1nc2ccccc2s1`: the result in the assay on Bacillus subtilis [1], with Bacillus subtilis [25], in the assay on Escherichia coli [7], with Escherichia coli [8], with Streptomyces griseus [13] and in the assay with Streptomyces griseus [26] was inactive. The outcome in the assay with Bacillus subtilis [3], in the assay on Bacillus subtilis [4], in the assay on Bacillus subtilis [22], in the assay with Escherichia coli [19], in the assay with Escherichia coli [10] and in the assay with Escherichia coli [11] was Active. Also, the outcome in the assay on Streptomyces griseus [24], with Streptomyces griseus [16] and with Streptomyces griseus [17] was Active. Moreover, the minimal inhibitory concentration (MIC) against Bacillus subtilis [5], with Escherichia coli [12] and with Streptomyces griseus [18] was 200 µg/mL (≈ 470 µM) in each case. The results for the zone of inhibition at 30 µg/mL with Candida albicans and in the assay on Aspergillus niger were less than 10 mm and 10 mm, respectively.
